Rows were chosen to be rich in hits. Some 3.5% of all compounds tested hit in one or more screens of this group.
rRNA inh HTS: reduced GFP signal of wild-type E. coli, primary screen, bacterial rRNA inhibitor project, GFP/RFP fluorescence, OD600, single point; E. coli WT GFP vs humanized-ribosome RFP mutants, 24 h; hits give low values; DMSO median 0, no signal -100; GFP signal change (wild-type ribosome), % (no concentration beside the values); hit rate 1.6% among 350,000; AID 720706, 2013;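 active = significant combined selectivity score with lowered wild-type GFP, culture density cut under 30%, mutant RFP and density less affected; inactive = any of these conditions unmet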
HIV Env fusion: inhibitors of HIV-1 Env-driven cell-cell fusion, primary screen, HeLa-JRFL effector, CEM21 target cells, luciferase; inhibition, % at 12.3 µM; hit rate 1.1% among 360,000; AID 651610, 2012;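 active = mean replicate inhibition score of at least 50 and every replicate individually at or above 50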
FGF22 binding: binders of human FGF22 protein, primary screen, FGF22 synaptogenesis inhibitor project, biophysical, thermal shift, single point; recombinant FGF22 thermal shift, SYPRO orange fluorescence; percent of sucrose octasulfate shift, DMSO zero; activity (Tm shift, normalised), % at 9.99 µM; hit rate 1.5% among 340,000; Fibroblast growth factor 22 (Homo sapiens), Q9HCT0;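 active = mean Tm shift, scaled 0 neutral to 100 positive control, at about 1.3% or above, every replicate too, limit read from the data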
PGC1a acetyl inh: inhibitors of PGC1a acetylation signal, primary screen, cell-based, U2OS, AlphaScreen, inhibitor mode; inhibition, % at 15.6 µM; hit rate 0.17% among 350,000; AlphaScreen anti-acetyl-lysine; with virally co-expressed GCN5 acetyltransferase; AID 651687, 2012;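 active = every replicate shows inhibition of at least 40%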
Cneo AK release: Cryptococcus neoformans cell lysis inducers, primary screen, AK release luminescence, single concentration. C. neoformans lysis, adenylate kinase release luminescence, 4 h; normalised: neutral wells 0, clomiphene wells 100. lysis activity, % at 15 µM. hit rate 0.2% among 360,000;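 active = mean lysis activity across replicates of at least 80%, whatever share of replicates individually reach that level; inactive = mean lysis activity below 80%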
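Assay system: log-phase C. neoformans yeast / Quantity: yeast cell density of 5 × 10^6 cells/mL / Medium: fresh YPD growth medium / Compound: single dose / Timing: static 4 h at 37 °C with compound, 1 h detection / Measured by: adenylate kinase release luminescence / Read-out: lysis from increased AK signal / Benchmarks: Clomiphene as positive lysis control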
ERAP1 HTS inh: human ERAP1 aminopeptidase inhibitors, primary screen, biochemical, single point, plate reader; Endoplasmic reticulum aminopeptidase 1 (Homo sapiens), Q9NZ08; recombinant ERAP1, Leu-AMC fluorescence, 60 min; inhibition, % at 10.7 µM; hit rate 0.15% among 340,000; AID 652197, 2013;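 active = mean replicate inhibition of at least 30%, or all replicates individually reaching that 30% level; inactive = mean below 30% and not every replicate reaching it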
Target sequence (Q9NZ08 whole entry, looked up): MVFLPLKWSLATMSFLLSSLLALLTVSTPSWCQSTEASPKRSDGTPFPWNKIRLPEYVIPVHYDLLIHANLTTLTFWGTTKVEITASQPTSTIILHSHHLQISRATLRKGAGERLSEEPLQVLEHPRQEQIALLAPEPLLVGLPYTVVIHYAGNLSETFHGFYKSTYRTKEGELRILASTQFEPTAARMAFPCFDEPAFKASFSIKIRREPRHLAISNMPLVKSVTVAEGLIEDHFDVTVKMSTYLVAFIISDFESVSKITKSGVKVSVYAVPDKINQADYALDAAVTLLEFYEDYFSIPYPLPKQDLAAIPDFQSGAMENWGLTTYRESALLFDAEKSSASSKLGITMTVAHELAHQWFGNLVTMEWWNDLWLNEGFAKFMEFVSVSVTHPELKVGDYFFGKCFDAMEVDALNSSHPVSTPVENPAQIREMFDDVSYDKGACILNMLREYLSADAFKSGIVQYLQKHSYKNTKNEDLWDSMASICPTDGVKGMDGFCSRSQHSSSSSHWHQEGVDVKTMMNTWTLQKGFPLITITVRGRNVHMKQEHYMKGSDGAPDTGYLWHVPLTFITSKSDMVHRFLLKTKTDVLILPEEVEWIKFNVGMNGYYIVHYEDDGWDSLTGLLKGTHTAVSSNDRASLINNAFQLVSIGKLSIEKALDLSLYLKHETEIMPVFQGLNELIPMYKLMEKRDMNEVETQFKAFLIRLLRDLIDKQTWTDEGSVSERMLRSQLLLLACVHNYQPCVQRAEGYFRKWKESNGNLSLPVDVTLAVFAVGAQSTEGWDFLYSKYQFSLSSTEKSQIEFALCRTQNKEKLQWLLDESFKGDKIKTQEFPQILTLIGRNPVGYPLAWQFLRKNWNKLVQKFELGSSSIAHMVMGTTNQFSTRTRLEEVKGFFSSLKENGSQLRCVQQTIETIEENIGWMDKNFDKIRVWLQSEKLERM
Large screens that a line does not name were inactive; [ ] = another dose, or the depositor's remark.

COc1cc(CNCc2ccccn2)ccc1OCc1c(Cl)cccc1Cl	rRNA inh HTS -46 (no result: HIV Env fusion)
COc1cc(/C=C/C2=NNC(=O)CC2)cc(OC)c1OC	HIV Env fusion 73
Cc1cc(C(F)(F)F)c(C#N)c(SCC(=O)Nc2nc3ccccc3s2)n1	none
CC(=O)N1c2ccc(S(=O)(=O)N3CCCC(C(=O)NCc4ccccc4Cl)C3)cc2CC1C (stereo unspecified)	none
O=C(N/N=C/c1ccc(OC(=O)c2ccccc2)cc1)c1cccnc1	HIV Env fusion 57
COc1ccc2cc3c(N)nn(C(=O)Cc4c[nH]c5ccccc45)c3nc2c1	rRNA inh HTS -33, HIV Env fusion 90 (no result: PGC1a acetyl inh, Cneo AK release)
Cc1nc2c(-c3ccc(F)cc3)c(C)[nH]n2c(=O)c1Cl	rRNA inh HTS -23
C=CCn1c(SCC(=O)Nc2sccc2C(N)=O)nc2sc(C)c(C)c2c1=O	HIV Env fusion 57.8 (no result: rRNA inh HTS, FGF22 binding, ERAP1 HTS inh)
CC(C)(C)c1[nH]nc2c1C(c1ccsc1)C(C#N)=C(N)O2 (stereo unspecified)	FGF22 binding 43 (no result: PGC1a acetyl inh, Cneo AK release)
C=C1CC[C@@H]2[C@](C)(CO)[C@H](O)CC[C@@]2(C)[C@@H]1/C=C/C1=CCOC1=O	rRNA inh HTS -23
Cc1nn(C)c(Cl)c1C(=O)NCC(=O)Nc1ccc(C(C)C)cc1	FGF22 binding 44 (no result: Cneo AK release)
CC(=O)c1ccc(NC(=O)c2ccc(NC(=O)CCS(=O)(=O)c3cccs3)cc2)cc1	none
Cc1ccc(CSCC(=O)N(C)CC(=O)Nc2ccccc2Cl)cc1	rRNA inh HTS -21.1 (no result: Cneo AK release)
CCOC(=O)C1=C(O)C(=O)N(CCCn2ccnc2)C1c1ccc(C)cc1 (stereo unspecified)	none (no result: Cneo AK release)
COc1ccc(C(=O)Nc2ccc3[nH]ccc3c2)cc1	rRNA inh HTS -31 (no result: Cneo AK release, ERAP1 HTS inh)
Cc1c(Cc2ccccc2)c(=O)oc2cc(OCC(=O)NC(Cc3ccc(Cl)cc3)C(=O)O)ccc12 (stereo unspecified)	rRNA inh HTS -27 (no result: HIV Env fusion, FGF22 binding)
CCn1nnc(NC(=S)NC(=O)c2ccc(-c3cccc(Cl)c3)o2)n1	rRNA inh HTS -21
COc1ccccc1-c1ccc2c(c1)O[C@@H](CN(C)C(=O)Nc1ccccc1)[C@@H](C)CN([C@@H](C)CO)S2(=O)=O	none
CO[C@H]1CC[C@@H]2CCOc3ccc(C#N)cc3C(=O)N(C)C[C@H](OC)[C@@H](C)C(=O)N(C)C[C@H]1O2	none (no result: PGC1a acetyl inh)
CC(=O)c1ccc(NC(=O)Nc2ccc(Cl)cc2)cc1	none (no result: HIV Env fusion, PGC1a acetyl inh, Cneo AK release)
CC(=O)c1sc2c(c1OC(=O)c1ccccc1)c(=O)n(-c1ccccc1)c(=S)n2-c1ccccc1	HIV Env fusion 61.6 (no result: PGC1a acetyl inh, Cneo AK release)
C[C@@H]1CN([C@H](C)CO)C(=O)Cc2cc(NS(=O)(=O)c3cn(C)cn3)ccc2O[C@H]1CN(C)S(=O)(=O)c1ccccc1	none
CC(=O)Nc1ccc(NC2(C)C(=O)c3ccccc3C2=O)cc1	none (no result: rRNA inh HTS, HIV Env fusion, FGF22 binding, ERAP1 HTS inh)
CCN1/C(=C/C=C/C=C/C=C/c2sc3ccccc3[n+]2CC)Sc2ccccc21	ERAP1 HTS inh 30.6
O=C(C1=C[C@@H](c2ccc(Br)cc2)C[C@@H](OCCCCO)O1)N1CCN(Cc2ccccc2)CC1	none
C=CCOc1ccc(/C=C/C(=O)OCC(=O)NCCc2ccccc2)cc1	none (no result: HIV Env fusion, PGC1a acetyl inh)
CC(C)NC(=O)N(C)C[C@H]1OCCCC[C@H](C)Oc2ccc(N(C)C)cc2C(=O)N([C@@H](C)CO)C[C@H]1C	none
Cc1ccc(NC(=O)Cn2c(CCC(=O)O)ccc2-c2ccc(Cl)cc2)cc1	rRNA inh HTS -25
C[C@H]1CN([C@@H](C)CO)C(=O)c2c(c3ccccc3n2C)-c2ccccc2CO[C@@H]1CN(C)C(=O)Cc1ccccc1	HIV Env fusion 59[16.7 µM] (no result: FGF22 binding)
O=c1c(C=NCc2cccnc2)c(C(F)(F)F)[nH]n1-c1nc2ccccc2s1	none (no result: Cneo AK release)
Cc1cc(OCCCC(=O)Nc2cccc(-n3cnnn3)c2)ccc1Cl	rRNA inh HTS -34 (no result: PGC1a acetyl inh)
CC(=O)Nc1ccc(S(=O)(=O)N2CCC(C(=O)c3ccc(Cl)cc3)CC2)cc1	HIV Env fusion 56 (no result: PGC1a acetyl inh)
O=C(O)c1cc(-c2ccco2)nn1-c1cccc(Cl)c1	FGF22 binding 43.2 (no result: PGC1a acetyl inh, Cneo AK release)
NNC(=O)c1cccc(S(=O)(=O)Nc2cccc(C(F)(F)F)c2)c1	none (no result: ERAP1 HTS inh)

High-throughput results from PubChem BioAssay.
